Consider 22 sequences from the EternaBench riboswitch data.

Series [1] concerns MS2 coat protein. The experiment in a line: apparent Kd, MS2 coat protein; higher = weaker binding; RNA-MaP array; tryptophan 2.4 mM where present. In short, it runs like this:
(§1)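 On Illumina sequencing-chip clusters, designs were transcribed by stalled E. coli RNA polymerase and titrated with SNAP-549-labelled MS2 coat protein (0.7 or 1.5 nM, doubling to 3 µM), without and then with constant ligand, in 100 mM Tris-HCl pH 7.5, 80 mM KCl, 4 mM MgCl2, BSA, DTT, yeast tRNA and Tween-20. Apparent Kd is the median of filtered per-cluster curve fits to green signal normalised to red-channel RNA signal and control-cluster median Fmax.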

In series [2] the test system is MS2 coat protein. The experiment in a line: apparent Kd, MS2 coat protein; higher = weaker binding; RNA-MaP array; theophylline 2 mM where present. A digest of the protocol:
as §1

Where [3] appears, read: designed as: ON switch for tryptophan, no ligand.
Where [4] appears, read: ligand present: tryptophan, designed as: ON switch for tryptophan.
The mark [5] stands for this setting: designed as: OFF switch for theophylline, no ligand.
Where [6] appears, read: ligand present: theophylline, designed as: OFF switch for theophylline.
[7] abbreviates: designed as: ON switch for theophylline, no ligand.
The mark [8] stands for this setting: ligand present: theophylline, designed as: ON switch for theophylline.

Broadly, the apparent Kd is the concentration giving half-maximal binding under the conditions of the assay. Consider “CACGAUUUGUCGGCCGCCACUAAGGUAACUCUUCUCACAUGAGGAUCACCCAUGUGCCCGAAGCUUAGGACCGGGAUAAUGGGUG”, for which the “apparent Kd” value in the series with MS2 coat protein [1] (setting [3]) is 118 nM; with MS2 coat protein [1] (setting [4]) it was 40.8 nM.

Turning to “ACAUGAGGAUCACCCAUGUCAUGAGGUUCACGAGGACCGGUACGGCCGCCACUCGACAUGAGGGUCACCCGUGAACGGAACACCC”, the “apparent Kd” value is 14.8 nM with MS2 coat protein [1] (setting [3]) and 20 nM in the series on MS2 coat protein [1] (setting [4]).

Take “ACGUUUUAGUCGGCCGCCACUGAUCUCAUGUUCAACAUGAGGAUCACCCAUGUACCUUUUUUUAUCAGGACCGGGACGUAAUAGA”: the “apparent Kd” value in the series on MS2 coat protein [1] (setting [3]) worked out at 329 nM; in the series on MS2 coat protein [1] (setting [4]), 62.3 nM.

In the case of “CGACUGUAAAGUCGACCGGUCAUCAAUAAUCGAGGACCGGUACGGCCGCCACUCGAUGUGAUUUCACAUGAGGAUCACCCAUGUA”, the “apparent Kd” value is 23.9 nM in the series on MS2 coat protein [1] (setting [3]) and 22.2 nM with MS2 coat protein [1] (setting [4]).

“AUUAAGGAUAUAUAGAAGGCGGAGAAGAGACGAGGACCGGUACGGCCGCCACUCGUGUUAGUUAACAUGAGGAUCACCCAUGUAA”: the “apparent Kd” value was found to be 80.6 nM in the series with MS2 coat protein [1] (setting [3]) and 18.7 nM with MS2 coat protein [1] (setting [4]).

Consider “AGAUGAGUCACGGCCGCCACUCUUAUCAGGAUCACCCAUGGUUGACAUGAGGAUCACCCAUGUAUGAGGACCGGGUGAUGAGCAU”, for which the “apparent Kd” value in the series on MS2 coat protein [1] (designed as: OFF switch for tryptophan, no ligand) was determined as 12.2 nM; with MS2 coat protein [1] (ligand present: tryptophan, designed as: OFF switch for tryptophan), 15.6 nM.

In the case of “ACAUUAGCCACGGCCGCCACUGCUUUAUGAUUAUAAGGAUUAAUGAACAUGAGGAUCACCCAUGUCAGGACCGGGUGCCUACCAU”, the “apparent Kd” value with MS2 coat protein [1] (setting [3]) was 29.8 nM; with MS2 coat protein [1] (setting [4]), 29.7 nM.

Take “AAGCUGCCAAGAACAUGGGUGAAAUGUGAUACCAGCUAGGAAACUAGCCCUUGGCAGCACAUGAGGAUCACCCAUGUAAUAAUAA”: the results for the “apparent Kd” value in the series with MS2 coat protein [2] (setting [5]) and with MS2 coat protein [2] (setting [6]) were 352 nM and 93.7 nM, respectively.

As for “AUACCUAAUGAGUCGUGUAACUUUUCAGAUACCAGACUUUUCGUUGUCCCUUGGCAGCUGUUUUACAUGAGGAUCACCCAUGUUG”, the results for the “apparent Kd” value with MS2 coat protein [2] (setting [5]) and with MS2 coat protein [2] (setting [6]) were 15.9 nM and 38.1 nM, respectively.

For “CUCGAGUUAUGAGAUACCAGACUAUAGUUUACAUGAGGAUCACCCAUGUUAUGGGUGGUGGUCCCUUGGCAGCUCAUAUGUUUAA”, the “apparent Kd” value in the series with MS2 coat protein [2] (setting [5]) is 60.1 nM; in the series with MS2 coat protein [2] (setting [6]), 284 nM.

Take “UAUAUAUAGAUGGAUACCAGCAGAGAAAACGUUUAUCCUAACAUGAGGAUCACCCAUGUAUGCCCUUGGCAGCUGUUUAUAUAUA”: the “apparent Kd” value with MS2 coat protein [2] (setting [5]) is 24.4 nM; in the series on MS2 coat protein [2] (setting [6]) it was 31.6 nM.

On to “AAAAUAAAUAAAACACGUAACAUGAAGGAUACCAGACCGGAAACGGUCCCUUGGCAGCCUCUACAUGAGGAUCACCCAUGUCGUG”, for which the “apparent Kd” value in the series on MS2 coat protein [2] (setting [7]) was 238 nM; in the series with MS2 coat protein [2] (setting [8]) it was 30.9 nM.

Regarding “GGAAGCAGGACUGAUACCAGUCCAGCGAAUCAUACGACGCAACAUGAGGAUCACCCAUGUGACCCUUGGCAGCAGACUGCUACCG”, the “apparent Kd” value in the series with MS2 coat protein [2] (setting [7]) was 31.5 nM; in the series on MS2 coat protein [2] (setting [8]), 13.7 nM.

In the case of “AUCGUACCUGAUGAUACCAGCAAUUGCUCGUAACAUGAGGAUCACCCAUGUGAUCAGUGAUGCCCUUGGCAGCAUGAUCGGUGCA”, the “apparent Kd” value in the series with MS2 coat protein [2] (setting [7]) worked out at 262 nM; with MS2 coat protein [2] (setting [8]), 35.4 nM.

Turning to “AUCGUACCUGAUGAUACCAGCAAUUGCUCGUAACAUGAGGAUCACCCAUGUGACCAGUGAUGCCCUUGGCAGCAUGAUCGGUGCA”, the “apparent Kd” value with MS2 coat protein [2] (setting [7]) was found to be 53.8 nM; in the series with MS2 coat protein [2] (setting [8]), 12.4 nM.

Turning to “ACGACGCAUAGUGAUACCAGCACAACAUGAGGAUCACCCAUGUCACAUAUGUUGUAAUAAUGCCCUUGGCAGCACUAUGCGUCAG”, the figures for the “apparent Kd” value in the series with MS2 coat protein [2] (setting [7]) and in the series on MS2 coat protein [2] (setting [8]) were 52 nM and 87.3 nM, respectively.

“AAUAAGUAUCUGCUAGGUGAUCCAGCAGAUACCAGCUAGGAAACUAGCCCUUGGCAGCUGCAACAUGAGGAUCACCCAUGUAAUA”: the “apparent Kd” value in the series with MS2 coat protein [2] (setting [5]) is 444 nM; with MS2 coat protein [2] (setting [6]), 228 nM.

As to “AACCGAGGCUAUCCUCUACGACUAUGUGAUACCAGAAUAAUUUUAUUCCCUUGGCAGCAUGACAUGAGGAUCACCCAUGUCUCUU”, the “apparent Kd” value with MS2 coat protein [2] (setting [7]) came out at 39.2 nM; with MS2 coat protein [2] (setting [8]) it was 58.2 nM.

On to “UCUCGGUCUUUCUUUCUCCGAGAAUAUGAUACCAGUUAGUUUUAUGGCCCUUGGCAGCAUAGAACAUGAGGAUCACCCAUGUGUU”, for which the “apparent Kd” value in the series on MS2 coat protein [2] (setting [7]) came to 94.2 nM; in the series with MS2 coat protein [2] (setting [8]), 108 nM.

Regarding “UGACAUUGCUCAGAUACCAGACAUGAGGAUCACCCAUGUACCAAGAAAACGUACAUAAAUGUCCCUUGGCAGCUGAGCAAUGUCU”, the “apparent Kd” value in the series on MS2 coat protein [2] (setting [5]) turned out to be 524 nM; in the series on MS2 coat protein [2] (setting [6]), 713 nM.

For “AACAUGAGGAUCACCCAUGUAUUGGGUGAUACCAGCCUGAAUAAUGGCCCUUGGCAGCACCGCGCUAACUUUAUGUCUGCGAAAC”, the figures for the “apparent Kd” value with MS2 coat protein [2] (setting [7]) and in the series on MS2 coat protein [2] (setting [8]) were 127 nM and 138 nM, respectively.

Take “GUAUGGAAACAUACUAGGGUAUCAUGAGAUACCAGUACAGAAAUGUACCCUUGGCAGCUCUAGCAUACAUGAGGAUCACCCAUGU”: the “apparent Kd” value in the series with MS2 coat protein [2] (setting [5]) is 14 nM; in the series with MS2 coat protein [2] (setting [6]), 22.9 nM.
